DNMT1 block = human DNMT1 methyltransferase inhibitors, primary screen, biochemical, molecular beacon, fluorescence, HinP1I cleavage, uHTS | DNA (cytosine-5)-methyltransferase 1 (Homo sapiens), P26358 | AID 588458, 2011 | inhibition (reported as % activation of signal), % at 10 µM | 360,000 tested, 0.83% active; in the data active means inhibition above about 50%
SUMO1-SIM PPI = modulators of SUMO1 protein-protein interactions, primary screen, biochemical, uHTS; Small ubiquitin-related modifier 1 (Homo sapiens), P63165; SUMO1 binding to a labelled peptide, TR-FRET, 1 h; inhibition, % at 20 µM; 360,000 tested, 0.33% active; in the data active means inhibition above about 37%
STEP block = STEP phosphatase inhibitors, primary screen, biochemical, fluorescence intensity, uHTS; Tyrosine-protein phosphatase non-receptor type 5 (Homo sapiens), P54829; recombinant STEP, OMFP fluorogenic substrate; inhibition, % at 20 µM; 360,000 tested, 0.25% active; AID 588621, 2011;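 active means inhibition at 20 µM, scaled per plate between control wells, above about 37%, limit read from the data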;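 further: 0% = DMSO with enzyme and substrate and 100% = substrate only without enzyme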
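Assay system: isolated STEP enzyme. Buffer or medium: pH 6.0 Bis-Tris with DTT and Tween 20. Also added: fluorogenic phosphatase substrate OMFP at 25 µM final. Dosing: 20 µM, 1% DMSO. Timing: 20 min reaction, room temperature, in the dark. Measured by: fluorescence intensity, excitation 480 nm, emission 540 nm. Evaluation: normalized % inhibition.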
Rpn11 block = Rpn11 (PSMD14) deubiquitinase inhibitors, primary screen, biochemical, fluorescence polarization, uHTS; inhibition, % at 20 µM; AID 588493, 2011; human 26S proteasome, Ub4-pepOG fluorescence polarization; 20S core pre-blocked with epoxomicin; 360,000 tested, 0.59% active;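 active means inhibition at 20 µM, scaled to each plate's controls, above about 33%, limit read from the data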
Scp1 inh = Scp-1 phosphatase inhibitors, primary screen, biochemical, colorimetric, uHTS; AID 493091, 2011; Recombinant Scp1, phosphopeptide, malachite green phosphate absorbance; Carboxy-terminal domain RNA polymerase II polypeptide A small phosphatase 1 (Homo …; inhibition, % at 20 µM; 340,000 tested, 0.88% active;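 active means inhibition above about 50% at 20 µM, limit read from the data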;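 further: plate controls were DMSO wells with enzyme for no effect and wells lacking enzyme for full effect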
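System: truncated SCP-1 phosphatase (76-261aa); medium: Tris acetate buffer pH 5.5 with MgCl2 and Tween-20; incubation: 45 min room-temperature reaction, 5 min colour, 30 min stabiliser; compound: single 20 µM dose, 1% DMSO; reagent: Phosphorylated 17-residue peptide substrate; read-out: % inhibition at 20 µM; technique: colorimetric free-phosphate detection, absorbance 630 nm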
LMPTP block = LMPTP phosphatase inhibitors, primary screen, biochemical, fluorescence intensity, uHTS; Low molecular weight phosphotyrosine protein phosphatase (Homo sapiens), P24666; recombinant LMPTP-A, OMFP fluorogenic substrate; inhibition, % at 20 µM; 360,000 tested, 0.22% active;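 active means compounds that cut the enzyme signal by at least half of the control window in the single-dose screen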;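 further: plate controls were DMSO wells with enzyme plus substrate for no effect and substrate without enzyme for full effect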
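Assay system: LMPTP-A enzyme. Input: 0.625 nM LMPTP-A final. Probe or stimulus: 400 µM OMFP. Compound dosing: single 20 µM dose. Schedule: 50 min dark incubation at room temperature. Detection: fluorescence intensity of OMFP turnover product. Read-out: percent inhibition versus substrate-only and uninhibited controls. Benchmarks: no-enzyme low control, uninhibited high control.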
Rpn11 confirm = Rpn11 (PSMD14) deubiquitinase inhibitors, confirmation, biochemical, fluorescence polarization, single concentration; purified human 26S proteasome, Ub4-pepOG fluorescence polarization; proteasome pretreated with epoxomicin; inhibition, % at 20 µM; AID 602318, 2012; shares compounds with Rpn11 block; 1,900 tested, 29% active
MMP-2 counter = MMP-2 enzyme inhibition, confirmation, counter-screen for RPN11 inhibitor project, biochemical, fluorescence, single concentration; 1,900 tested, 4% active; recombinant MMP-2, FRET peptide cleavage fluorescence; shares compounds with Rpn11 block; inhibition, % at 20 µM;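 further: human MMP-2 activated beforehand with APMA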
Target sequence (P08253 whole entry, looked up): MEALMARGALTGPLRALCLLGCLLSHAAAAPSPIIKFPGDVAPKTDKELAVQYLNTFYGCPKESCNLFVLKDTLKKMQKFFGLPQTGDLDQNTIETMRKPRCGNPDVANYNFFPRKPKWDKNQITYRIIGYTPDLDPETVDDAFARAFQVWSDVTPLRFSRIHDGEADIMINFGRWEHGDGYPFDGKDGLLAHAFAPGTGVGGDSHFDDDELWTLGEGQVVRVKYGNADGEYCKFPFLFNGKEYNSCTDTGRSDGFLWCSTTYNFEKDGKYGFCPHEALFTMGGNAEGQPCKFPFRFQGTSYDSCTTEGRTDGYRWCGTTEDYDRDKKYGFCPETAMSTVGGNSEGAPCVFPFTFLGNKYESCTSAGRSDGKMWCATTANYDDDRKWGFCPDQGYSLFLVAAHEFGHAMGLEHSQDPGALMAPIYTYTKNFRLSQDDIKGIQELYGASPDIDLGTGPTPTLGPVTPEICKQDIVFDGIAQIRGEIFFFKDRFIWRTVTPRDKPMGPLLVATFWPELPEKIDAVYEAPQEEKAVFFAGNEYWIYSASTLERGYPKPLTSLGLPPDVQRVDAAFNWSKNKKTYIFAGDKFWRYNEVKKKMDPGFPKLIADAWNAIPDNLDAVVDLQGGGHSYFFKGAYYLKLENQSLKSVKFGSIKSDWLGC
Thrombin inh = bovine thrombin protease inhibition, confirmation, counter-screen for Rpn11 inhibitor project, biochemical, fluorescence polarization, single concentration | 1,900 tested, 13% active | bovine thrombin cleavage of Ub4-pepOG | shares compounds with Rpn11 block | inhibition, % at 20 µM;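 active means mean inhibition at least 40% at 20 µM, or signal 3 deviations below plate average, so some actives read negative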;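 further: plate controls were thrombin with DMSO for no effect and buffer wells lacking thrombin for full effect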
Active calls of the source: *; · = no result given. The list is not random: actives were taken first. Their share in the collection is about 2.3%. Unless noted, no stated cut-off is given here; in the data, active means inhibition above about 40%; inactive means the rest.

SMILES | DNMT1 block | SUMO1-SIM PPI | STEP block | Rpn11 block | Scp1 inh | LMPTP block | Rpn11 confirm | MMP-2 counter | Thrombin inh
CCCN(C(=O)c1c(CC)noc1C)c1c(N)n(Cc2ccccc2)c(=O)[nH]c1=O | -2 | 2 | -2 | -6 | -5 | -1 | · | · | ·
O=[N+]([O-])c1ccc(N/N=C/c2sc(N3CCOCC3)nc2-c2ccccc2)c(S(=O)(=O)Nc2ccccc2Cl)c1 | -1 | -22 | 2 | 69* | 0 | 10 | 55* | -2 | 46*
CC1CN(C(=O)CSc2nnc(-c3cccs3)n2N)CC(C)O1 (centres undefined) | 6 | 0 | -1 | -3 | -5 | -1 | · | · | ·
CS(=O)(=O)c1ccc2nc(NC(=O)c3cc4ccccc4o3)sc2c1 | 2 | -3 | -1 | -4 | -7 | -2 | · | · | ·
Cc1ccc(S(=O)(=O)N2CCCCC2)cc1NC(=O)CSc1ncnc2ccccc12 | -3 | 1 | 1 | -4 | 3 | 2 | · | · | ·
Cn1c(=O)[nH]c2ccc([N+](=O)[O-])nc21 | 4 | -18 | 1 | 1 | -1 | -1 | · | · | ·
O=C(COC(=O)CCNS(=O)(=O)c1ccc(Cl)cc1)Nc1ccccc1OC(F)F | -1 | 0 | 1 | 89* | -6 | 0 | -21 | -38 | -24
CC(C)C(=O)Nc1ccc(NC(=S)NC(=O)c2cc3ccccc3o2)cc1 | 8 | -5 | -3 | -3 | 0 | -1 | · | · | ·
Cc1cc(C)c(-c2nc3ccccc3s2)[nH]1 | -7 | -17 | -4 | 60* | 2 | 2 | -6 | -6 | 0
O=[N+]([O-])c1ccc(N/N=C\c2cccn2-c2ccccc2)nc1 | -7 | -10 | 5 | 58* | 12 | 3 | 44* | -12 | 9
CCOc1ccc(N2C(=O)/C(=C\c3ccc(O)c(OC)c3)S(=O)(=O)C2c2cccc([N+](=O)[O-])c2)cc1 (centres undefined) | -5 | -31 | -2 | 57* | -31 | 3 | 14 | 5 | -1
COc1cc(-c2cc(=O)c3c(C)cc(O)cc3o2)cc(OC)c1OC | -7 | 7 | 4 | -6 | 5 | -2 | · | · | ·
Cc1ccccc1-n1c(C)cc(/C=C2/C(=N)N3C(c4ccccc4)=CSC3=NC2=O)c1C | -11 | -1 | 4 | 103* | -8 | 2 | 27 | 23 | 29
CCOc1ccccc1CNC(=O)c1ccc(NC(=O)C2=C(C)OCCS2)cc1 | -5 | 11 | -2 | 1 | -9 | 2 | · | · | ·
CC(=O)c1sc(NC(=O)CCCOc2ccc(Cl)cc2)nc1C | 21 | -2 | 22 | 77* | 42 | 38 | 12 | 14 | -9
O=C(NCc1ccc(Cl)cc1)c1ccc(OCC2CCCO2)cc1 (centres undefined) | -3 | 2 | 0 | 37* | -2 | 0 | -3 | -17 | -10
O=C(O)c1ccc(S(=O)(=O)c2ccccc2)cc1 | 2 | -3 | -4 | 0 | -8 | 0 | · | · | ·
COCCNC(=O)c1c(NC(=O)c2nc(SC)ncc2Cl)sc2c1CCCC2 | 20 | -2 | 0 | 81* | 7 | 16 | 45* | -48 | 34
O=C(CCN1C(=O)c2ccccc2C1=O)NC(=S)Nc1ccccc1Cl | -9 | -6 | -1 | -4 | -3 | 2 | · | · | ·
O=C(CN1C(=O)C2CC=CCC2C1=O)Nc1ccccc1N1CCCC1 (centres undefined) | 1 | 2 | 0 | 0 | -2 | 0 | · | · | ·
CCC(=O)c1ccc(OCC(=O)NCc2ccccc2CN2CCCC2)cc1 | -2 | 3 | 4 | 6 | -8 | 0 | · | · | ·
Cc1nnc(SCc2nc3scc(-c4ccccc4)c3c(=O)[nH]2)s1 | -2 | -3 | -1 | 43* | -1 | 1 | 42* | -2 | 32
N#CCC(=O)c1ccccc1Oc1ccc(Cl)cc1 | -2 | 0 | 0 | 65* | -1 | 0 | 10 | 18 | 12
C=CCOc1ccc(/C(O)=C2/C(=O)C(=O)N(CCCn3ccnc3)C2c2cccs2)cc1 (centres undefined) | -3 | -5 | 2 | 2 | 1 | 23 | · | · | ·
COc1ccc(/C=N/NC(=O)c2nnn(-c3nonc3N)c2-c2cccs2)cc1OC | 13 | 17 | -1 | 66* | 4 | 5 | 21 | -26 | -16
SMILES | DNMT1 block | SUMO1-SIM PPI | STEP block | Rpn11 block | Scp1 inh | LMPTP block | Rpn11 confirm | MMP-2 counter | Thrombin inh
O=C(CCl)NCCN1C(=O)S/C(=C\c2cccnc2)C1=O | -11 | -16 | 4 | 46* | 10 | 16 | 53* | 23 | -11
O=S1(=O)C[C@H](N2CC[C@@H](O)C2)[C@@H](COCc2ccccc2)N1 | 0 | 3 | 2 | 2 | · | 1 | · | · | ·
CN(CC(=O)Nc1ccc(F)cc1)C(=O)CCc1nc2sc3c(c2c(=O)[nH]1)CCCC3 | 26 | -13 | 1 | 48* | 30 | 7 | 38 | -31 | 19
CC1(C)NC(=O)N(CC(=O)OCC(=O)Nc2cc(S(=O)(=O)N3CCCCCC3)ccc2Cl)C1=O | 1 | 3 | 0 | 2 | 0 | 1 | · | · | ·
CSc1cccc(-c2nnc(NC(=O)c3cccc(N4C(=O)CCC4=O)c3)o2)c1 | 14 | 10 | 2 | -4 | -10 | 0 | · | · | ·
O=C(COC(=O)c1ccc(O)cc1)Nc1ccc(N2CCCCC2)cc1 | -9 | 2 | 3 | 56* | -3 | 1 | 1 | 2 | -2
COc1cc2c(cc1OC)C(C)N(CC(=O)Nc1ccc(S(=O)(=O)N3CCCC3)cc1)CC2 (centres undefined) | -6 | -1 | 6 | 53* | -8 | 4 | -8 | -20 | -9
CCOc1ccc(C2C(C(=O)c3ccc(C)o3)=C(O)C(=O)N2c2nc(C)c(C(=O)OC)s2)cc1 (centres undefined) | 0 | 3 | 9 | 42* | 0 | 28 | -17 | -56 | -7
